Assays:
[1] = Inhibition of Bordetella HDAH using Boc-Lys(trifluoroacetyl)-AMC as substrate preincubated for 30 mins followed by substrate addition measured after 60 mins by trypsin-based fluorescence assay
In short: (§1)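 Bacterial HDAH activity was measured by a fluorogenic assay in which the deacetylated substrate is converted to fluorescent dye by trypsin. Ki was calculated via Cheng-Prusoff from IC50 values, which were fitted to dose-response curves spanning 10 ligand concentrations.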

[2] = Inhibition of Pseudomonas aeruginosa PA0321 using Boc-Lys(trifluoroacetyl)-AMC as substrate preincubated for 30 mins followed by substrate addition measured after 60 mins by trypsin-based fluorescence assay
Histone deacetylase 8 = molecular target: T1, Histone deacetylase 8 (Homo sapiens, UniProt Q9BY41); assay: Inhibition of human HDAC8 using Boc-Lys(trifluoroacetyl)-AMC as substrate preincubated for 30 mins followed by substrate addition measured after 60 mins by trypsin-based fluorescence assay
T1 sequence (Q9BY41 whole entry): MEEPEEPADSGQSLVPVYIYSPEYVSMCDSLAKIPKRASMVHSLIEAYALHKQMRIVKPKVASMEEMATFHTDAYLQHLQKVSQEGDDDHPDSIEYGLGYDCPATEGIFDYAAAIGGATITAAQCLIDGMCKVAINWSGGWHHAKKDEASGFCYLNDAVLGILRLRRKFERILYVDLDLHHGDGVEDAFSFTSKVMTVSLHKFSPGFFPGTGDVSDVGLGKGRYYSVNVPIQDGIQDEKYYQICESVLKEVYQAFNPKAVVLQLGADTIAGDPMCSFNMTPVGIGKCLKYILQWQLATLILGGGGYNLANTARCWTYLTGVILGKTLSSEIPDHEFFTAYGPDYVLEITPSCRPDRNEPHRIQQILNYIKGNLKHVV
In short: (§2)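 Boc-Lys(trifluoroacetyl)-AMC served as substrate in a fluorogenic activity assay. Trypsin was added after a 30 min incubation to release the fluorescent dye from the deacetylated product. IC50 values came from 10-point ligand dose-response curves and were converted to Ki by the Cheng-Prusoff relation.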

[3] = Inhibition of Alcaligenes HDAH using Boc-Lys(trifluoroacetyl)-AMC as substrate preincubated for 30 mins followed by substrate addition measured after 60 mins by trypsin-based fluorescence assay; in short: as §1
Histone deacetylase 4 = Histone deacetylase 4 (Homo sapiens, UniProt P56524); assay: Inhibition of human HDAC4 using Boc-Lys(trifluoroacetyl)-AMC as substrate preincubated for 30 mins followed by substrate addition measured after 60 mins by trypsin-based fluorescence assay
Histone deacetylase 7 = molecular target: T2, Histone deacetylase 7 (Homo sapiens, UniProt Q8WUI4); assay: Inhibition of human HDAC7 using Boc-Lys(trifluoroacetyl)-AMC as substrate preincubated for 30 mins followed by substrate addition measured after 60 mins by trypsin-based fluorescence assay; in short: as §2
T2 sequence (Q8WUI4 whole entry): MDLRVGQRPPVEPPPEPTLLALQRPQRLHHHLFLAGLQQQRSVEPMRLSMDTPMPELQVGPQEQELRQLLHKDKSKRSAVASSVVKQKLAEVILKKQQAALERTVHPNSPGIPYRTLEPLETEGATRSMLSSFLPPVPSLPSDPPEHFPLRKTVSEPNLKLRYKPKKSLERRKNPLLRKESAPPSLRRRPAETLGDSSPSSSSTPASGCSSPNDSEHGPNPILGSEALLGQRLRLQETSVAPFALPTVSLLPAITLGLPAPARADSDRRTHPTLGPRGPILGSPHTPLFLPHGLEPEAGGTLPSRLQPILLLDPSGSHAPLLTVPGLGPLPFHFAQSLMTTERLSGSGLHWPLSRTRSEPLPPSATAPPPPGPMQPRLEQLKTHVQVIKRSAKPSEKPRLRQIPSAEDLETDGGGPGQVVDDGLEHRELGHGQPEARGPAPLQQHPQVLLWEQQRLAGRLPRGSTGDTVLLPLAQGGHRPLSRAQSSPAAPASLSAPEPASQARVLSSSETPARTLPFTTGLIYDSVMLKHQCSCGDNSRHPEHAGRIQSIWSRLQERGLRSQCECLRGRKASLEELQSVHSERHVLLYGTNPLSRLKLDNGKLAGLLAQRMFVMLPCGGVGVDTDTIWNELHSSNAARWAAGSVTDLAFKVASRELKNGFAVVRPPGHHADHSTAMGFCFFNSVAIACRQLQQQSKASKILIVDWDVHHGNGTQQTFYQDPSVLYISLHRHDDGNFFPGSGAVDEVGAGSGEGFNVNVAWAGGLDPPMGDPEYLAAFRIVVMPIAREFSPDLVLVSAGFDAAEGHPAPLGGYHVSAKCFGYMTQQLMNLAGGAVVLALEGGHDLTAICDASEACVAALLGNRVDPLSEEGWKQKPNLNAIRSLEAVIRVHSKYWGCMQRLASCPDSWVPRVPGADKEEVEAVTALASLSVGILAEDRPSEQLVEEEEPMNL

[4] = Inhibition of Pseudomonas aeruginosa PA1409 using Boc-Lys(trifluoroacetyl)-AMC as substrate preincubated for 30 mins followed by substrate addition measured after 60 mins by trypsin-based fluorescence assay
[5] = Inhibition of Pseudomonas aeruginosa PA3774 using Boc-Lys(trifluoroacetyl)-AMC as substrate preincubated for 30 mins followed by substrate addition measured after 60 mins by trypsin-based fluorescence assay
[6] = molecular target: T3, Protein deacetylase HDAC6 (Homo sapiens, UniProt Q9UBN7); assay: Inhibition of human HDAC6 using Boc-Lys(Ac)-AMC as substrate preincubated for 30 mins followed by substrate addition measured after 60 mins by trypsin-based fluorescence assay
T3 sequence (Q9UBN7 whole entry): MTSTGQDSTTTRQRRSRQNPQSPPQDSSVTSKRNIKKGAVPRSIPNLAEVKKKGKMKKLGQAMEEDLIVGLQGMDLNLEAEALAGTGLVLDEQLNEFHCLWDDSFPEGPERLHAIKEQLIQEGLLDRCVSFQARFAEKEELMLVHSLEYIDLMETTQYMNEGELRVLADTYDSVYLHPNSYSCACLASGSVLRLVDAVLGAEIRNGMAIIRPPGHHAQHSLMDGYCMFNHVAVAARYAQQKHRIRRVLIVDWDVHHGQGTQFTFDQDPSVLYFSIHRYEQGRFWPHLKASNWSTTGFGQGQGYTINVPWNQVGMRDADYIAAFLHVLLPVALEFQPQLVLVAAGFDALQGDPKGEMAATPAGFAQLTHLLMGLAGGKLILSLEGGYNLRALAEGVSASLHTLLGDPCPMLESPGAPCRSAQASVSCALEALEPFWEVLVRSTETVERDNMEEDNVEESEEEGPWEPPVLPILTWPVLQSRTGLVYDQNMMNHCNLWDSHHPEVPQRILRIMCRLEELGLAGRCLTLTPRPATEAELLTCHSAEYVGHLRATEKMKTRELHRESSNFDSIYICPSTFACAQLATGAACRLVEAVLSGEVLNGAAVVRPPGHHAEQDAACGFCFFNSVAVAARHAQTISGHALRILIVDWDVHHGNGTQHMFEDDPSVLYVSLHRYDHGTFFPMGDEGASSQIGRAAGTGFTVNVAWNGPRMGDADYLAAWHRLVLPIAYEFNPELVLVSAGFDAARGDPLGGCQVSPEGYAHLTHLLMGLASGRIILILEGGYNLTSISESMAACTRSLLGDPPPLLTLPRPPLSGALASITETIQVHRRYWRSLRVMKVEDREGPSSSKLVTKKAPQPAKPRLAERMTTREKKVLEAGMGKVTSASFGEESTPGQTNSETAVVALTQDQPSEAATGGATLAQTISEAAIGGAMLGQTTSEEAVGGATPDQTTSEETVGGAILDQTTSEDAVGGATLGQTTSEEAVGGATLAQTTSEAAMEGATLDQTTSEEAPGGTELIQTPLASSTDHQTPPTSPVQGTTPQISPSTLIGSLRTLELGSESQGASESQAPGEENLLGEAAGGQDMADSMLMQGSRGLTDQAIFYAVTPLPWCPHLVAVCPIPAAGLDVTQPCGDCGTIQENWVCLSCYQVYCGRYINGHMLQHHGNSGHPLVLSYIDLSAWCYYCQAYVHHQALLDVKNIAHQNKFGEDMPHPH
In short: (§3)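 Fluorogenic deacetylase assay with Boc-Lys(Ac)-AMC substrate. After a 30 min incubation, trypsin was added to convert the deacetylated substrate to the fluorescent dye.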

Histone deacetylase 5 = Histone deacetylase 5 (Homo sapiens, UniProt Q9UQL6); assay: Inhibition of human HDAC5 using Boc-Lys(trifluoroacetyl)-AMC as substrate preincubated for 30 mins followed by substrate addition measured after 60 mins by trypsin-based fluorescence assay
Histone deacetylase 1 = Histone deacetylase 1 (Homo sapiens, UniProt Q13547); assay: Inhibition of human HDAC1 using Boc-Lys(Ac)-AMC as substrate preincubated for 30 mins followed by substrate addition measured after 60 mins by trypsin-based fluorescence assay; in short: as §3
Chain of Histone deacetylase 1 (Q13547 whole entry): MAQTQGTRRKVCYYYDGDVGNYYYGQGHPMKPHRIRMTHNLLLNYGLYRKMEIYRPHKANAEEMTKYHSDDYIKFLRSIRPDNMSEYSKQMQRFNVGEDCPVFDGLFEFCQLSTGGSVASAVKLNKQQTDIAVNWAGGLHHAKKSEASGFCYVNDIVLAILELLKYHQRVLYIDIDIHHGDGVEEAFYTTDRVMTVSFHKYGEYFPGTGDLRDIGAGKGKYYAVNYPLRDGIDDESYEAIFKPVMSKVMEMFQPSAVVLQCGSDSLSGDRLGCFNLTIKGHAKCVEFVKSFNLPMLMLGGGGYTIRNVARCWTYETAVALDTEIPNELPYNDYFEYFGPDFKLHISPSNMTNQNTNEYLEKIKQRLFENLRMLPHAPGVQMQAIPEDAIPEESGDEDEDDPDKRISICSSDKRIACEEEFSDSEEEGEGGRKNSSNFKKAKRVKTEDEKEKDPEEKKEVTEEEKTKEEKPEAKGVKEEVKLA

Chain of Histone deacetylase 4 (P56524 whole entry): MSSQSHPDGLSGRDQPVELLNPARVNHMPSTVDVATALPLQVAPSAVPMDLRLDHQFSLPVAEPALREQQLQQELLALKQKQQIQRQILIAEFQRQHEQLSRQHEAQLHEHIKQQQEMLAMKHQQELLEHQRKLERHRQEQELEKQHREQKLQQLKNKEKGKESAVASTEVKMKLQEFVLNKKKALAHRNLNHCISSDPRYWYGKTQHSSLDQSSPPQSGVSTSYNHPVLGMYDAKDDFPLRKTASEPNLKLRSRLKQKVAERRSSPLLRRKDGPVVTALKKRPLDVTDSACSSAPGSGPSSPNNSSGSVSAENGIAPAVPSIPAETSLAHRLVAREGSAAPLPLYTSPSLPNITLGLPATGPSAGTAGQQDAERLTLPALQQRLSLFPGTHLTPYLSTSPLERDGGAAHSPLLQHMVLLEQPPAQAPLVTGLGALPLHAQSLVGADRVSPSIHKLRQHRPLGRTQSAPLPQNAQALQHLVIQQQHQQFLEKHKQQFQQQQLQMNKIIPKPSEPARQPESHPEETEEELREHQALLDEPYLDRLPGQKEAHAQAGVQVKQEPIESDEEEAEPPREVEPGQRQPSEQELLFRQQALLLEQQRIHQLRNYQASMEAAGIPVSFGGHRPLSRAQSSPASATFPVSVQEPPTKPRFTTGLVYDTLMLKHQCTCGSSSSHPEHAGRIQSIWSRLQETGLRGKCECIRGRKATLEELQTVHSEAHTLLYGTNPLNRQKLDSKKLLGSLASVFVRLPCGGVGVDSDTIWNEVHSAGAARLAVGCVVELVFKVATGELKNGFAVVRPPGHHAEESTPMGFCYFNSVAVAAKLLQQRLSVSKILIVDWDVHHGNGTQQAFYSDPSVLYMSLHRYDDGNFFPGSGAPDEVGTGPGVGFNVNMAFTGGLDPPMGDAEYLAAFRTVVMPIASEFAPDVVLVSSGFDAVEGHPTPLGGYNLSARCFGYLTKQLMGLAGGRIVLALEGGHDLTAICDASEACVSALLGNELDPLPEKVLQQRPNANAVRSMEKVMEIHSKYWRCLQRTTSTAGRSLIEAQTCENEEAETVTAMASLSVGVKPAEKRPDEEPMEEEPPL
Chain of Histone deacetylase 5 (Q9UQL6 whole entry): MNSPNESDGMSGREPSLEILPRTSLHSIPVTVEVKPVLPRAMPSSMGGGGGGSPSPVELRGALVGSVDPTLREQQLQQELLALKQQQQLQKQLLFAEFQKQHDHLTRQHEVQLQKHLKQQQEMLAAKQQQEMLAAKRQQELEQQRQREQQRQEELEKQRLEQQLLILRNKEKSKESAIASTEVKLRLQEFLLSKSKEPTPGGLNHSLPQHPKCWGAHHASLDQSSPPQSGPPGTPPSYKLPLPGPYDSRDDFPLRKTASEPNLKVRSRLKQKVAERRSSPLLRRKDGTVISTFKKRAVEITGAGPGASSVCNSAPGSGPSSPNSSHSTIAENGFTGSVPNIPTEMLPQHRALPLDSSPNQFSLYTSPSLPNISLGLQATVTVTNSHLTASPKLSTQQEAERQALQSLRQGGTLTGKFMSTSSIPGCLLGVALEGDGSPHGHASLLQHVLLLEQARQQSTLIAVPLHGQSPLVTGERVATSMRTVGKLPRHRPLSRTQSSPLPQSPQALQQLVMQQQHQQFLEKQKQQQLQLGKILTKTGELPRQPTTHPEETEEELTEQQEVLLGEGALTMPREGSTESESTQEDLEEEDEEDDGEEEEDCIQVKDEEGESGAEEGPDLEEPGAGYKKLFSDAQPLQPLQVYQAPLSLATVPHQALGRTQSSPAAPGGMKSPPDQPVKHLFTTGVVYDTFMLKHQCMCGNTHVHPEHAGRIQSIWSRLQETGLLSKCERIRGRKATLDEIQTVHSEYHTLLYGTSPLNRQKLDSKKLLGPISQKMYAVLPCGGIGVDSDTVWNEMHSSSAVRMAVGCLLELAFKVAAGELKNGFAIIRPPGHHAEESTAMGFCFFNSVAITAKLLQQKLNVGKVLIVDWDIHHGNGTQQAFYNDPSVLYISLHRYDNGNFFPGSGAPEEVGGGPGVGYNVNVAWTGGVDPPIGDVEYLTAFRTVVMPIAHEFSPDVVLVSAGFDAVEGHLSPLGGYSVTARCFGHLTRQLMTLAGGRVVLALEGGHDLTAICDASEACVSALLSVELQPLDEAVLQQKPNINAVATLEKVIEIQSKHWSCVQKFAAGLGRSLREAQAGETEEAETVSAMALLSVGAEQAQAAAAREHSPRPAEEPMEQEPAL

Cc1ccc(NC(=O)C(F)(F)C(F)(F)C(F)(F)C(F)(F)C(F)(F)C(F)(F)C(=O)NO)cc1C
Ki [1]: 110 nM
Ki [2]: 1600 nM
Ki (Histone deacetylase 8): 8.4 µM
Ki [3]: 110 nM
Ki (Histone deacetylase 4): > 50 µM
Ki (Histone deacetylase 7): 2.5 µM
Ki [4]: 5.8 µM
Ki [5]: 100 nM
Ki [6]: 20 µM
Ki (Histone deacetylase 5): > 50 µM
Ki (Histone deacetylase 1): 7 µM

CN(C)c1ccc(NC(=O)C(F)(F)C(F)(F)C(F)(F)C(F)(F)C(F)(F)C(F)(F)C(=O)NO)cc1
Ki [1]: > 50000 nM
Ki [2]: > 50000 nM
Ki (Histone deacetylase 8): > 50 µM
Ki [3]: > 50000 nM
Ki (Histone deacetylase 4): > 50 µM
Ki (Histone deacetylase 7): > 50 µM
Ki [4]: > 50 µM
Ki [5]: 2700 nM
Ki [6]: > 50 µM
Ki (Histone deacetylase 5): > 50 µM
Ki (Histone deacetylase 1): > 50 µM

O=C(NO)C(F)(F)C(F)(F)C(F)(F)C(F)(F)C(F)(F)C(F)(F)C(=O)Nc1ccc(F)cc1
Ki [1]: 330 nM
Ki [2]: 490 nM
Ki (Histone deacetylase 8): > 50 µM
Ki [3]: 330 nM
Ki (Histone deacetylase 4): > 50 µM
Ki (Histone deacetylase 7): > 50 µM
Ki [4]: > 50 µM
Ki [5]: 460 nM
Ki [6]: > 50 µM
Ki (Histone deacetylase 5): > 50 µM
Ki (Histone deacetylase 1): > 50 µM

Cc1ccccc1NC(=O)C(F)(F)C(F)(F)C(F)(F)C(F)(F)C(F)(F)C(F)(F)C(=O)NO
Ki [1]: 620 nM
Ki [2]: 84000 nM
Ki (Histone deacetylase 8): > 50 µM
Ki [3]: 620 nM
Ki (Histone deacetylase 4): > 50 µM
Ki (Histone deacetylase 7): > 50 µM
Ki [4]: > 50 µM
Ki [5]: 160 nM
Ki [6]: > 50 µM
Ki (Histone deacetylase 5): > 50 µM
Ki (Histone deacetylase 1): > 50 µM

O=C(NO)C(F)(F)C(F)(F)C(F)(F)C(F)(F)C(F)(F)C(F)(F)C(=O)Nc1cccc(Cl)c1
Ki [1]: 170 nM
Ki [2]: 73 nM
Ki (Histone deacetylase 8): > 50 µM
Ki [3]: 170 nM
Ki (Histone deacetylase 4): > 50 µM
Ki (Histone deacetylase 7): > 50 µM
Ki [4]: 11 µM
Ki [5]: 46 nM
Ki [6]: > 50 µM
Ki (Histone deacetylase 5): > 50 µM
Ki (Histone deacetylase 1): > 50 µM

COc1ccc(NC(=O)C(F)(F)C(F)(F)C(F)(F)C(F)(F)C(F)(F)C(F)(F)C(=O)NO)cc1
Ki [1]: 180 nM
Ki [2]: 370 nM
Ki (Histone deacetylase 8): > 50 µM
Ki [3]: 180 nM
Ki (Histone deacetylase 4): > 50 µM
Ki (Histone deacetylase 7): > 50 µM
Ki [4]: > 50 µM
Ki [5]: 1200 nM
Ki [6]: > 50 µM
Ki (Histone deacetylase 5): > 50 µM
Ki (Histone deacetylase 1): > 50 µM

Cc1cccc(NC(=O)C(F)(F)C(F)(F)C(F)(F)C(F)(F)C(F)(F)C(F)(F)C(=O)NO)c1
Ki [1]: 450 nM
Ki [2]: 270 nM
Ki (Histone deacetylase 8): > 50 µM
Ki [3]: 450 nM
Ki (Histone deacetylase 4): > 50 µM
Ki (Histone deacetylase 7): > 50 µM
Ki [4]: 11 µM
Ki [5]: 92 nM
Ki [6]: > 50 µM
Ki (Histone deacetylase 5): > 50 µM
Ki (Histone deacetylase 1): > 50 µM

O=C(NO)C(F)(F)C(F)(F)C(F)(F)C(F)(F)C(F)(F)C(F)(F)C(=O)Nc1ccccc1Cl
Ki [1]: 240 nM
Ki [2]: 800 nM
Ki (Histone deacetylase 8): > 50 µM
Ki [3]: 240 nM
Ki (Histone deacetylase 4): > 50 µM
Ki (Histone deacetylase 7): > 50 µM
Ki [4]: > 50 µM
Ki [5]: 160 nM
Ki [6]: > 50 µM
Ki (Histone deacetylase 5): > 50 µM
Ki (Histone deacetylase 1): > 50 µM
